Measured values as given in ChEMBL document CHEMBL1121573, “2-(Aminomethyl)phenols, a new class of saluretic agents. 1. Effects of nuclear substitution” (J Med Chem, 1980).

Legend:
Rattus norvegicus [1] = test: Oral diuretic activity was evaluated by measuring Na+ excretion in Rat at 3 mg/kg […] ( 0-5 hr ); type: ADME, organism-based, Urine; parameters: dose 3 mg/kg; conditions: in vivo, ip
How it was run: (§1)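 Female Charles-River rats (150–170 g) were kept overnight on a sugar diet with water ad libitum. Compound was dissolved in DMF, then diluted with water containing Tween 80 (3 drops/100 mL) to a final 4% DMF, and given po in 5.0 mL. Rats were housed three per metabolism cage. Urine from 0–5 h was analysed for Na+, K+ and Cl−, with concurrent placebo controls. Values are mequiv × 100 per cage, geometric mean of three cages per dose.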

Rattus norvegicus [2] = test: Oral diuretic activity was evaluated by measuring Cl- excretion in Rat at 27 mg/kg after po administration ( 0-5 hr ); conditions: in vivo
Canis familiaris [3] = test: Oral diuretic activity was evaluated by measuring K+ excretion in dog at 1 mg/kg after […] ( 0-6 hr ); type: ADME, organism-based, Canis lupus familiaris, Urine; parameters: dose 1 mg/kg; conditions: in vivo
How it was run: (§2)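 Spontaneous urine was pooled with bladder urine collected by catheterization at 6 h. Volume was measured and Na+, K+ and Cl− were determined by standard methods. Values are geometric means.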

Rattus norvegicus [4] = test: Oral diuretic activity was evaluated by measuring Cl- excretion in Rat at 3 mg/kg after […] ( 0-5 hr ); type: ADME, organism-based, Urine; parameters: dose 3 mg/kg, route intraperitoneal; conditions: in vivo
Canis familiaris [5] = test: Oral diuretic activity was evaluated by measuring K+ excretion in dog at 5 mg/kg after ip administration ( 0-6 hr ); type: ADME, organism-based, Canis lupus familiaris, Urine; parameters: dose 5 mg/kg, route intraperitoneal; conditions: in vivo; how it was run: as §2
Rattus norvegicus [6] = test: Compound administered orally at a dose of 1 mg/kg was evaluated for salidiuretic activity measured as sodium ion excretion in Rat; conditions: in vivo, po
Rattus norvegicus [7] = test: Oral diuretic activity was evaluated by measuring K+ excretion in Rat at 27 mg/kg after po administration ( 0-5 hr ); conditions: in vivo
Canis familiaris [8] = test: Oral diuretic activity was evaluated by measuring Na+ excretion in dog at 5 mg/kg after ip administration ( 0-6 hr ); type: ADME, organism-based, Canis lupus familiaris, Urine; parameters: dose 5 mg/kg, route intraperitoneal; conditions: in vivo
How it was run: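 Urine collected over 0–6 h: spontaneous voids were pooled with bladder urine taken by catheterization at 6 h. Urine volume was measured, and aliquots were analysed for Na+, K+ and Cl− by standard methods. Electrolyte excretion is reported as geometric means.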

[9] = Compound administered orally at a dose of 5 mg/kg was evaluated for salidiuretic activity measured as sodium ion excretion in Rat; type: organism-based; parameters: dose 5 mg/kg; conditions: Urine
How it was run: (§3)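 Female Charles-River rats (150–170 g), overnight on sugar diet with water ad libitum. Compound dissolved in DMF, diluted with water containing Tween 80 (final 4% DMF), given po in 5.0 mL; concurrent vehicle placebo. Three rats per metabolism cage; 0–5 h urine analysed for Na+, K+, Cl-. Values: mequiv × 100 per cage, geometric means of three cages per dose; scored 0–6 by Na+.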

Rattus norvegicus [10] = test: Oral diuretic activity was evaluated by measuring K+ excretion in Rat at 81 mg/kg after […] ( 0-5 hr ); type: ADME, organism-based, Urine; parameters: dose 81 mg/kg; conditions: in vivo
How it was run: (§4)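 Female Charles-River rats (150–170 g) were kept overnight on a sugar diet with water ad libitum. Test substance was dissolved in DMF and diluted with water containing Tween 80 to a final 4% DMF vehicle, then given po in 5.0 mL. Rats were housed three per metabolism cage, and 0–5 h urine was assayed for Na⁺, K⁺ and Cl⁻ alongside concurrent placebo groups. Values are mequiv × 100 per cage, geometric means of three cages per dose.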

[11] = Evaluated for salidiuretic activity measured as sodium ion excretion in Rat, administered orally at a dose of 16.5 mg/kg; type: organism-based; parameters: dose 16.5 mg/kg; conditions: Urine; how it was run: as §3
Canis familiaris [12] = test: Oral diuretic activity was evaluated by measuring Cl- excretion in dog at 1 mg/kg after […] ( 0-6 hr ); type: ADME, organism-based, Canis lupus familiaris, Urine; parameters: dose 1 mg/kg, route intraperitoneal; conditions: in vivo
Rattus norvegicus [13] = test: Oral diuretic activity was evaluated by measuring Cl- excretion in Rat at 9 mg/kg […] ( 0-5 hr ); type: ADME, organism-based, Urine; parameters: dose 9 mg/kg; conditions: in vivo; how it was run: as §4
Canis familiaris [14] = test: Compound administered intravenously at a dose of 5 mg/kg was evaluated for salidiuretic activity measured as sodium ion excretion in Dog; type: ADME, organism-based, Canis lupus familiaris, Urine; parameters: dose 5 mg/kg, route intravenous; conditions: in vivo, iv
How it was run: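 Conditioned female mongrel dogs, postabsorptive, water-loaded (500 mL po) 1 h before sodium pentobarbital anesthesia (30 mg/kg iv). Bladder catheter; creatinine 4 g sc; phosphate–mannitol buffer pH 7.4 infused (3.0 mL/min) throughout. […] Urine Na+ measured; response scored 0–6.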

Rattus norvegicus [15] = test: Oral diuretic activity was evaluated by measuring Na+ excretion in Rat at 9 mg/kg […] ( 0-5 hr ); type: ADME, organism-based, Urine; parameters: dose 9 mg/kg; conditions: in vivo, ip; how it was run: as §1
Rattus norvegicus [16] = test: Oral diuretic activity was evaluated by measuring K+ excretion in Rat at 3 mg/kg […] ( 0-5 hr ); type: ADME, organism-based, Urine; parameters: dose 3 mg/kg; how it was run: as §4
Rattus norvegicus [17] = test: Oral diuretic activity was evaluated by measuring K+ excretion in Rat at 9 mg/kg […] ( 0-5 hr ); type: ADME, organism-based, Urine; parameters: dose 9 mg/kg; how it was run: as §4
Canis familiaris [18] = test: Oral diuretic activity was evaluated by measuring Na+ excretion in dog at 1 mg/kg after ip administration ( 0-6 hr ); type: ADME, organism-based, Canis lupus familiaris, Urine; parameters: dose 1 mg/kg, route intraperitoneal; conditions: in vivo; how it was run: as §2
Rattus norvegicus [19] = test: Oral diuretic activity was evaluated by measuring Cl- excretion in Rat at 81 mg/kg after po administration ( 0-5 hr ); conditions: in vivo
Rattus norvegicus [20] = test: Evaluated for salidiuretic activity measured as sodium ion excretion in Rat, administered orally at a dose of 50 mg/kg; type: functional, Urine; parameters: unit not given beside the values; conditions: route oral; how it was run: as §3
Rattus norvegicus [21] = test: Oral diuretic activity was evaluated by measuring Na+ excretion in Rat at 81 mg/kg […] ( 0-5 hr ); type: ADME, organism-based, Urine; parameters: dose 81 mg/kg; how it was run: as §1
Rattus norvegicus [22] = organism: Rattus norvegicus; test: Time taken for the decrease in arterial pressure was measured; type: functional, Artery
Canis familiaris [23] = test: Oral diuretic activity was evaluated by measuring Cl- excretion in dog at 5 mg/kg after […] ( 0-6 hr ); type: ADME, organism-based, Canis lupus familiaris, Urine; parameters: dose 5 mg/kg, route intraperitoneal; conditions: in vivo
Rattus norvegicus [24] = test: Oral diuretic activity was evaluated by measuring Na+ excretion in Rat at 27 mg/kg after […] ( 0-5 hr ); type: ADME, organism-based, Urine; parameters: dose 27 mg/kg; how it was run: as §1
Rattus norvegicus [25] = test: Maximum fall in mean arterial blood pressure was measured in SH rats when compound was administered at 30 mg/kg perorally; type: functional; conditions: route oral

`COc1c(Cl)c(O)c(CN)c(OC)c1Cl.Cl` gave a Diuretic activity (Rattus norvegicus [1]) of 0.86, a Diuretic activity (Rattus norvegicus [2]) of 2.51 and a Diuretic activity (Canis familiaris [3]) of 4.78. The Diuretic activity (Rattus norvegicus [4]) was 1.25, the Diuretic activity (Canis familiaris [5]) was 8 and the Diuretic activity (Rattus norvegicus [6]) was 0.7. For the same compound, the Diuretic activity (Rattus norvegicus [7]) was 0.42, the Diuretic activity (Canis familiaris [8]) was 42.5 and the Diuretic activity [9] was 2.6. The Diuretic activity (Rattus norvegicus [10]) was 0.39, the Diuretic activity [11] was 3.3 and the Diuretic activity (Canis familiaris [12]) was 24.67. The Diuretic activity (Rattus norvegicus [13]) was 2.36, the Diuretic activity (Canis familiaris [14]) was greater than 900 and the Diuretic activity (Rattus norvegicus [15]) was 1.58. The Diuretic activity (Rattus norvegicus [16]) was 0.26, the Diuretic activity (Rattus norvegicus [17]) was 0.42 and the Diuretic activity (Canis familiaris [18]) was 17.78. For the same compound, the Diuretic activity (Rattus norvegicus [19]) was 3.26, the Diuretic activity (Rattus norvegicus [20]) was 3.6 and the Diuretic activity (Rattus norvegicus [21]) was 2.17. The Duration (Rattus norvegicus [22]) was 12 h, the Diuretic activity (Canis familiaris [23]) was 54.5 and the Diuretic activity (Rattus norvegicus [24]) was 1.61. It also gave an MAP (Rattus norvegicus [25]) of 19 mmHg.
